Results from PubChem BioAssay AID2372 (NMMLSC, 2010).

Target: Cell division control protein 42 homolog (Homo sapiens) (UniProt P60953)
Test: Cdc42 GTP Bmax and Kd shifts – biochemical, nucleotide-depleted protein, Mg buffer, varying GTP, mechanism study for Ras-family GTPase inhibitor project, late-stage follow-up (AID 2372)
Details: GST-Cdc42 beads, BODIPY-GTP binding, flow cytometry
Procedure, shortened: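 Material: nucleotide-free GST-Cdc42 on glutathione beads; Amount: 4 µM GST-Cdc42 used for overnight bead loading at 4 °C; Medium: buffer with 1 mM MgCl2, after 10 mM EDTA stripping; Dosing: 10 µM compound or DMSO; Times: 2 min compound pre-incubation before BODIPY-GTP.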

Cell division control protein 42 homolog (Homo sapiens), sequence (P60953 whole entry, looked up): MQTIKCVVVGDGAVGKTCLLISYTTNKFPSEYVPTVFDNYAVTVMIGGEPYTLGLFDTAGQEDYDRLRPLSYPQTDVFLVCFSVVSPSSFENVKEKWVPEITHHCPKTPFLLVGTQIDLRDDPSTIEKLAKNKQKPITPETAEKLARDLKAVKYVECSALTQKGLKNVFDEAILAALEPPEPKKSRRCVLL

Bmax with compound (at 10 µM, stronger effect = lower value): 1540 | Kd of GTP with compound (measured here: GTP affinity with 10 uM compound): 7.16 nM
Compound: COc1ccc(C2CC(c3ccccc3)=NN2c2ccc(S(N)(=O)=O)cc2)cc1 (configuration not stated)
